The record followed here is ChEMBL document CHEMBL1154534, “Ultrasound promoted synthesis of 2-imidazolines in water: a greener approach toward monoamine oxidase inhibitors” (Bioorg Med Chem Lett, 2009).

For experiment [1], the target named is T1, Amine oxidase [flavin-containing] B (Rattus norvegicus, UniProt P19643).
T1 sequence (P19643 whole entry): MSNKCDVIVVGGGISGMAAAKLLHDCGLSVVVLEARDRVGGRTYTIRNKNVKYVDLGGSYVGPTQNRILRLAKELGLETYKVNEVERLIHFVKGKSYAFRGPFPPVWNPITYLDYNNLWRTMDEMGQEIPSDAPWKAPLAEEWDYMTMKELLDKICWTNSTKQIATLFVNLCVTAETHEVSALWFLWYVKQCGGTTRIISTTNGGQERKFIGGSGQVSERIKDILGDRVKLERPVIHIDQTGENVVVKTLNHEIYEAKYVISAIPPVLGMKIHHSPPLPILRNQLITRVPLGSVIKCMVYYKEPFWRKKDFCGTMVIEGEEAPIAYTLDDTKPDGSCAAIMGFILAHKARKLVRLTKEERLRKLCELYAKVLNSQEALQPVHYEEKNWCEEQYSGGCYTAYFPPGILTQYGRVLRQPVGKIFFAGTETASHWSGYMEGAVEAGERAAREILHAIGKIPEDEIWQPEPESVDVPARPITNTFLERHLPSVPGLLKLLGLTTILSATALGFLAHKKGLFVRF
The experiment is described as follows: Binding affinity to MAOB imidazoline binding site in rat brain mitochondrial homogenate assessed as 4-hydroxyquinoline production by spectrophotometry. The format is tissue-based. The essentials: (§1)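 Rat brain mitochondrial homogenates, with protein measured by Bradford. Fractions were preincubated for 5 min at 37 °C with 250 nM selegiline (MAO-A assay) or 250 nM clorgyline (MAO-B assay). Compounds were added in DMSO, followed 5 min later by kynuramine at its KM for each isoform. Incubation ran 30 min at 37 °C and was stopped with trichloroacetic acid, then centrifuged. 4-Hydroxyquinoline was read at 314 nm, or by fluorescence (ex 315/em 380 nm) if compounds interfered.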

Experiment [2] addresses T2, Amine oxidase [flavin-containing] A (Rattus norvegicus, UniProt P21396).
T2 sequence (P21396 whole entry): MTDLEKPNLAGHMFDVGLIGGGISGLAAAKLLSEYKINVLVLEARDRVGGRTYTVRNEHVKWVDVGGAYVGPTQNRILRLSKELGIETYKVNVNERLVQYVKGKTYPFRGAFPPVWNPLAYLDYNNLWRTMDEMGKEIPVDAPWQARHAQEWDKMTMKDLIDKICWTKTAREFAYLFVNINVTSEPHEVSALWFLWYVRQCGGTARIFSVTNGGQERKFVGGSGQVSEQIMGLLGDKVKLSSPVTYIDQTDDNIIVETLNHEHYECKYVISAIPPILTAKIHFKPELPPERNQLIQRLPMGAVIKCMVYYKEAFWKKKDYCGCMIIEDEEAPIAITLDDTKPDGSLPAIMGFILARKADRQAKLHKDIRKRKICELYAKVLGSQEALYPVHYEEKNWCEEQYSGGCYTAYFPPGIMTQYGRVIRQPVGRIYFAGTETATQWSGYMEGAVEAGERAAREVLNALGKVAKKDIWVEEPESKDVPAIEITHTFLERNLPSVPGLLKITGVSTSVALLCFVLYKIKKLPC
As to the kind of experiment: Binding affinity to MAOA imidazoline binding site in rat brain mitochondrial homogenate assessed as 4-hydroxyquinoline production by spectrophotometry. The format is tissue-based. The essentials: as §1

Experiment [3] is filed under the species Rattus norvegicus. As to the kind of experiment: Selectivity index, ratio of Ki rat for MAOA to Ki for rat MAOB.
The species entered for experiment [4] is Rattus norvegicus. The experiment is described as follows: Selectivity index, ratio of Ki rat for MAOB to Ki for rat MAOA.

As to `c1coc(C2=NCCN2)c1`, the inhibition constant Ki in experiment [1] and in experiment [2] was over 1000 µM in each case.
As for `c1ccc(C2=NCCN2)cc1`, the Ki in experiment [1] amounted to 21.3 µM; in experiment [2] it was 28.8 µM. In the experiment listed under Rattus norvegicus [3], the Ratio Ki turned out to be 1.35.
The like results for `Clc1ccccc1C1=NCCN1` were, in that order, 24.6 µM, over 1000 µM and over 40.7.
The like results for `O=C(Oc1ccc(C2=NCCN2)cc1)c1ccccc1` were, in that order, 1.38 µM, 12.8 µM and 9.27.
For `Cc1ccc(C2=NCCN2)cc1`, the Ki in experiment [1] was 13.1 µM; in experiment [2], 102 µM. In addition, in the experiment filed under Rattus norvegicus [3], the Ratio Ki turned out to be 7.79.
The matching figures for `Clc1ccc(C2=NCCN2)c(Cl)c1`: 3.98 µM, 28.8 µM and 10.5.
The like results for `c1ccc(C2=NCCN2)nc1` were, in that order, 25.3 µM, over 1000 µM and over 39.5.
The matching figures for `COc1ccc(C2=NCCN2)cc1`: 32.7 µM, 15.8 µM and 0.48.
Consider `c1ccc2cc(C3=NCCN3)ccc2c1` [BENAZOLINE], for which the Ki came to 1.49 µM in experiment [1] and 13.9 µM in experiment [2]. Also, the Ratio Ki in the experiment filed under Rattus norvegicus [3] came to 9.32.
Consider `O=[N+]([O-])c1ccc(C2=NCCN2)cc1`, for which the Ki in experiment [1] was over 1000 µM; in experiment [2], 181 µM. Also, the Ratio Ki in the experiment filed under Rattus norvegicus [3] was under 0.181.
Take `c1ccc2oc(C3=NCCN3)cc2c1`: the half-maximal inhibitory concentration (IC50) in experiment [1] is 9.1 µM; in experiment [2] it was 65 µM. Further, the Ki is 3.63 µM in experiment [1] and 24.9 µM in experiment [2].
For `c1ccc2nc(C3=NCCN3)ccc2c1`, in experiment [1], the half-inhibitory concentration (IC50) is 13.3 µM and the Ki worked out at 5.32 µM. In experiment [2], the IC50 worked out at 12.7 µM and the inhibition constant (Ki) came out at 4.86 µM. Besides, the Ratio Ki in the experiment listed under Rattus norvegicus [3] is 0.91.
Consider `COc1ccc(C2=NCCN2)cc1OC`, for which the Ratio Ki turned out to be 73 in the experiment listed under Rattus norvegicus [4] and 0.013 in the experiment filed under Rattus norvegicus [3]. The Ki in experiment [1] was 1000 µM; in experiment [2], 13.6 µM.
For `COc1cc(C2=NCCN2)cc(OC)c1OC`, the Ki in experiment [1] came to 1000 µM; in experiment [2] it was 114 µM. Also, the Ratio Ki in the experiment listed under Rattus norvegicus [3] stood at 0.114.
Take `Clc1ccc(C2=NCCN2)cc1`: the figures for the Ki in experiment [1] and in experiment [2] were 5.35 µM and 166 µM, respectively. Further, the Ratio Ki in the experiment listed under Rattus norvegicus [3] was found to be 31.1.
The like results for `O=[N+]([O-])c1cccc(C2=NCCN2)c1` were, in that order, 19.3 µM, over 1000 µM and over 51.9.

As usually defined, the Ki is a measure of affinity in units of concentration, obtained from inhibition or displacement. A word on the IC50: it is the midpoint of a concentration-inhibition curve.
